From ChEMBL document CHEMBL4765399, “Design, synthesis, and biological evaluation of 5-((8-methoxy-2-methylquinolin-4-yl)amino)-1H-indole-2-carbohydrazide derivatives as novel Nur77 modulators” (Eur J Med Chem, 2020)
Calls of active or inactive are those of the source. The rule behind the calls is not given here.

Tests used:
L02 = assay: Cytotoxicity against human L02 cells assessed as reduction in cell viability incubated for 48 hrs by MTT assay; format: cell-based; details: L02, 48 h
In short: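 MTT assay after 48 h exposure at six concentrations, range chosen by cytotoxicity. Inhibition = (ODcontrol − ODtest)/ODcontrol × 100%; IC50 is the concentration halving OD versus untreated cells. Means ± SD of three independent determinations. HepG2 and SMMC-7721 grown in DMEM, QGY-7703 and LO2 in RPMI 1640, with 10% FBS at 37 °C.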

HepG2 [1] = assay: Upregulation of Nur77 expression in human HepG2 cells at 2 uM incubated for 6 hrs by Western blot analysis; format: functional, cell-based
In short: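 HepG2, QGY-7703 and SMMC-7721 cells treated with the indicated concentrations for 6 h. HepG2 also given 2.0 µM over a time course. Lysis in RIPA with protease and phosphatase inhibitors; 40-80 µg protein by SDS-PAGE, nitrocellulose transfer. Membranes blocked with 5% milk, primary antibody overnight, HRP secondary, chemiluminescence. GAPDH as loading control.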

HepG2 [2] = assay: Upregulation of RXRalpha expression in human HepG2 cells at 2 uM incubated for 2 to 12 hrs by Western blot analysis; format: functional, cell-based; details: time 2-12 hrs
In short: (§1)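 HepG2 cells given 2.0 µM for the indicated times. RXRα, RARγ and Nur77 detected by western blot: RIPA lysis with protease and phosphatase inhibitors, 40-80 µg protein by SDS-PAGE, nitrocellulose, 5% milk block, primary antibody overnight, HRP secondary, chemiluminescence read-out.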

HepG2 [3] = assay: Upregulation of RARgamma expression in human HepG2 cells at 2 uM incubated for 2 to 12 hrs by Western blot analysis; format: functional, cell-based; details: time 2-12 hrs; in short: as §1
[4] = biological target: T1, Nuclear receptor subfamily 4immunitygroup A member 1 (Homo sapiens, UniProt P22736); assay: Modulation of Nur77 in human HepG2 cells assessed as induction of Nur77 translocation into cytoplasm from nucleus at 2 uM incubated for 6 hrs by DAPI staining based immunofluorescence assay; format: cell-based; details: filed as modulator
In short: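 HepG2 exposed to 2.0 µM for set times, fixed (4% paraformaldehyde), permeabilised (0.1% Triton X-100), BSA-blocked, incubated 1 h with anti-Nur77 (1:500) then FITC or Cy3 anti-rabbit IgG; nuclei DAPI-stained; confocal imaging.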

[5] = biological target: T1, Nuclear receptor subfamily 4immunitygroup A member 1; assay: Modulation of Nur77 in human HepG2 cells assessed as induction of Nur77 translocation into cytoplasm from nucleus by measuring increase in protein expression in cytoplasm at 2 uM by western blot analysis; format: subcellular; details: filed as modulator, time 1-8 hrs, TDE = time-dependent effect
In short: (§2)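 HepG2 given 2.0 µM for set times; cells swollen 10 min on ice in HEPES/NaCl/EDTA/CaCl2/MgCl2 buffer, 0.1% NP40 added, spun 15000 rpm 3 min at 4 °C giving cytoplasmic supernatant; pellet extracted in RIPA. Fractions blotted for Nur77, with PARP (nuclear) and tubulin (cytoplasmic) as loading controls.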

HepG2 [6] = assay: Induction of apoptosis in human HepG2 cells assessed as increase in cleaved PARP level at 0.5 to 2 uM incubated for 12 hrs by Western blot analysis; format: functional, cell-based; details: dose 0.5-2 µM
In short: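 HepG2 cells exposed 12 h to graded concentrations. RIPA lysates with protease/phosphatase inhibitors, 40–80 µg protein by SDS-PAGE onto nitrocellulose, probed for PARP cleavage, chemiluminescent detection.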

QGY-7703 = assay: Induction of apoptosis in human QGY-7703 cells assessed as increase in cleaved PARP level at 0.5 to 2 uM incubated for 12 hrs by Western blot analysis; format: functional, cell-based; details: dose 0.5-2 µM
In short: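 QGY-7703 (RPMI 1640, 10% FBS) and SMMC-7721 (DMEM) cells at 37 °C, 5% CO2, treated with graded concentrations for 12 h. RIPA lysates (40-80 µg protein) run on SDS-PAGE, transferred to nitrocellulose, immunoblotted for cleaved PARP; chemiluminescence read-out.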

HepG2 [7] = assay: Induction of apoptosis in human HepG2 cells assessed as live cells at 2 uM incubated for 12 hrs by Annexin V-FITC/PI staining based flow cytometry (reference value: 90.7 to 94%); format: functional
HepG2 [8] = assay: Induction of autophagy in Nur77 knockout human HepG2 cells assessed as increase in LC3-II expression at 2 uM measured after 6 to 12 hrs by Western blot analysis; format: functional, cell-based; details: time 6-12 hrs
In short: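 Scrambled-control and shNur77 HepG2 given DMSO or 2.0 µM for 6 or 12 h; immunoblotting of RIPA lysates for LC3, Beclin1 and Nur77 after SDS-PAGE and nitrocellulose transfer, chemiluminescent detection.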

HepG2 [9] = assay: Antitumor activity against human HepG2 cells xenografted in BALB/c mouse assessed as tumor growth inhibition at 20 mg/kg/day, ip administered for 15 days; format: functional; details: 360 h, time 15 day
In short: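 Subcutaneous flank xenograft of 5×10^6 HepG2 cells in 4-week-old male Balb/c nude mice. At about 100 mm³, 15 mice were randomized into three groups: vehicle, 10 or 20 mg/kg i.p. daily for 15 days. Tumor size was measured every day, and tumors were excised and weighed at the end.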

[10] = Toxicity in BALB/c mouse xenografted with human HepG2 cells assessed as effect on body weight at 10 to 20 mg/kg/day, ip administered for 15 days; format: organism-based; details: in vivo, 360 h, dose 10-20 mg/kg/day, time 15 day
In short: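 Male Balb/c mice, 4 weeks old, injected subcutaneously in the flank with 5×10^6 HepG2 cells. At about 100 mm³, 15 mice randomized into vehicle, 10 and 20 mg/kg groups. Dosed i.p. once daily for 15 days. Tumour size and body weight measured daily; mice euthanized at the end.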

[11] = biological target: T1, Nuclear receptor subfamily 4immunitygroup A member 1; assay: Modulation of Nur77 in human HepG2 cells assessed as induction of Nur77 translocation into cytoplasm from nucleus by measuring decrease in protein expression in nucleus at 2 uM by western blot analysis; format: subcellular; details: filed as modulator, time 1-8 hrs, TDE = time-dependent effect; in short: as §2
HepG2 [12] = assay: Induction of apoptosis in human HepG2 cells transfected with shRNA assessed as late apoptotic cells at 2 uM incubated for 12 hrs by Annexin V-FITC/PI staining based flow cytometry (reference value: 2.18%); format: functional
HepG2 [13] = assay: Antitumor activity against human HepG2 cells xenografted in BALB/c mouse assessed as sparser and vacuolated cells in tumor tissue at 10 to 20 mg/kg/day, ip for 15 days by hematoxylin and eosin staining based microscopic analysis; format: functional, organism-based; details: dose 10-20 mg/kg/day, time 15.0 day
In short: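 H&E staining of 4% paraformaldehyde-fixed, paraffin-embedded 5 μm tumor slices from the HepG2 flank xenograft (male Balb/c nude mice, 10 or 20 mg/kg i.p. daily for 15 days, versus vehicle). Examined by light microscopy at 200, 400 and 1000×.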

HepG2 [14] = assay: Antitumor activity against human HepG2 cells xenografted in BALB/c mouse assessed as induction of ER stress by measuring increase in CHOP level in tumor tissue at 10 to 20 mg/kg/day, ip administered for 15 days by western blot analysis; format: functional, organism-based; details: dose 10-20 mg/kg/day, time 15.0 day
In short: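 HepG2 cells (5×10^6) injected subcutaneously into flanks of 4-week-old male Balb/c nude mice. At about 100 mm³, 15 mice were randomized to vehicle, 10 or 20 mg/kg i.p. once daily for 15 days. Tumors were then excised for immunostaining of paraffin sections (5 μm) or for western blot.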

T1 sequence (P22736 whole entry): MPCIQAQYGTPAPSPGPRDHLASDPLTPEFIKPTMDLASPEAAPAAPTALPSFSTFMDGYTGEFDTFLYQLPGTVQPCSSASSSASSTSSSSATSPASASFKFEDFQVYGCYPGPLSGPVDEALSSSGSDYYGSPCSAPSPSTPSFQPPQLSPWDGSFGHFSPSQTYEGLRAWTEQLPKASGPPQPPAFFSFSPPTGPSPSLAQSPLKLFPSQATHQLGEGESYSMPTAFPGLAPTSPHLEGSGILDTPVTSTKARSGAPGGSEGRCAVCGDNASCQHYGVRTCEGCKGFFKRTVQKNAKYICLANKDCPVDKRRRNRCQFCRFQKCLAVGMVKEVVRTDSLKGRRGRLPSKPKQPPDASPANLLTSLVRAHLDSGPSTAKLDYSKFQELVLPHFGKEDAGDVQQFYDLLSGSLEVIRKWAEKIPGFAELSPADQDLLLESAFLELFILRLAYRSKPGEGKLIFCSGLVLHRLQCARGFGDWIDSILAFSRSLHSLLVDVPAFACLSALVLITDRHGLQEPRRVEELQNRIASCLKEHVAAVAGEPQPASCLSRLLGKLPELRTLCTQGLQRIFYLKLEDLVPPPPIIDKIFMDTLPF

- Activity [4]: Active
- Activity [5]: Tde
- Activity [11]: Tde
SMILES: COc1cccc2c(Nc3ccc4[nH]c(C(=O)N/N=C/c5ccc(SC)cc5)cc4c3)cc(C)nc12
- IC50 (L02): > 20 µM
- Activity (HepG2 [1]): Active
- Activity (HepG2 [2]): inactive
- Activity (HepG2 [3]): inactive
- Activity (HepG2 [6]): Dose-dependent effect
- Activity (QGY-7703): Dose-dependent effect
- Activity (HepG2 [7]): 8.8%
- Activity (HepG2 [8]): inactive
- inhibition in vivo at 20 mg/kg/day (HepG2 [9]): 62.4%
- Activity [10]: Non-Toxic
- Activity (HepG2 [12]): 23%
- Activity (HepG2 [13]): Active
- Activity (HepG2 [14]): Active
